These results are taken from ChEMBL document CHEMBL1811797, “Evolution from a natural flavones nucleus to obtain 2-(4-Propoxyphenyl)quinoline derivatives as potent inhibitors of the S. aureus NorA efflux pump” (J Med Chem, 2011).

Structures are written as SMILES. Values after ≈ are worked out from the molar mass of the structure shown. Active and inactive are the calls of the source. The calls are words filed in the database; no cut-off is given here.

In assay [1] the target is T1, Quinolone resistance protein NorA (Staphylococcus aureus) (UniProt P0A0J7).
T1 sequence (whole entry): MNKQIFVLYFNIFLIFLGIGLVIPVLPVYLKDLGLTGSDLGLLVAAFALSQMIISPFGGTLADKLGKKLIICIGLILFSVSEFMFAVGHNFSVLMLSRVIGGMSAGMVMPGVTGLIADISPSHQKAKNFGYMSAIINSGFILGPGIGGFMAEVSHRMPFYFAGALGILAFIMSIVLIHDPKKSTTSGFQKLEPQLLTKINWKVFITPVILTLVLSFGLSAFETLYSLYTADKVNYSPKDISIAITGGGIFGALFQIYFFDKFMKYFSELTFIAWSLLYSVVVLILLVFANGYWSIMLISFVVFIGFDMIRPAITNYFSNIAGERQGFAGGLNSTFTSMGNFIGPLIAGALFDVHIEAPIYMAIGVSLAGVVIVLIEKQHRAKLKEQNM
In words: Inhibition of NorA in Staphylococcus aureus 1199B assessed as inhibition of ethidium bromide efflux at 50 uM by fluorimetry. The procedure, abridged:
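Fluorometric measurement of EtBr loss from norA-overexpressing SA-1199B, with compounds screened at 50 μM. Performed in duplicate; value is mean total efflux over a 5 min time course, expressed as percent inhibition.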

In assay [2] the test system is Staphylococcus aureus. Briefly: Antibacterial activity against Staphylococcus aureus 1199B norA++ and A116E GrlA mutation by M7-A7 CLSI microdilution method. It is filed as functional.
Assay [3] addresses T1, Quinolone resistance protein NorA (Staphylococcus aureus). Briefly: Inhibition of wild-type norA expressing Staphylococcus aureus 1199 assessed as reduction in ciprofloxacin MIC.
Assay [4] relates to Staphylococcus aureus. Briefly: Antibacterial activity against wild-type norA expressing Staphylococcus aureus 1199 by M7-A7 CLSI microdilution method. It is filed as functional. On the technique in general: Dilution methods test growth across graded concentrations, often in twofold steps.
Assay [5] has as its system Staphylococcus aureus. Briefly: Antibacterial activity against wild-type Staphylococcus aureus ATCC 25923 by M7-A7 CLSI microdilution method. Type of assay: functional.
In assay [6] the target is T1, Quinolone resistance protein NorA (Staphylococcus aureus). Particulars: 1199B, 25 ug/mL.
Assay [7] has as its system Staphylococcus aureus. In words: Potentiation of ciprofloxacin-antibacterial activity against wild-type Staphylococcus aureus ATCC 25923 assessed as reduction in ciprofloxacin MIC by M7-A7 CLSI microdilution method. Type of assay: functional, organism-based.
Assay [8] has as its system Staphylococcus aureus. Briefly: Antibacterial activity against Staphylococcus aureus K2378 bearing norA++ efficient mutation by M7-A7 CLSI microdilution method. Type of assay: functional.
For assay [9], the system named is Staphylococcus aureus. Briefly: Antibacterial activity against NorA-expressing Staphylococcus aureus 1199B by M7-A7 CLSI microdilution method. Type of assay: functional.
For assay [10], the target named is T2, Quinolone resistance protein NorA (Staphylococcus aureus, UniProt P0A0J7).
T2 sequence (P0A0J7 whole entry): T1 sequence (whole entry)
In words: Inhibition of NorA in Staphylococcus aureus 1199B assessed as inhibition of ethidium bromide efflux dose response curve based fluorometric assay. The procedure, abridged: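 Fluorometric EtBr efflux (loss of EtBr) from S. aureus SA-1199B (norA-overexpressing); dose-response curves built to assess activity at concentrations below the 50 μM screening level; duplicate experiments, result expressed as mean total efflux over a 5 min time course; IC50 derived from the curves.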

The test system of assay [11] is Staphylococcus aureus. Briefly: Antibacterial activity against Staphylococcus aureus K1902 bearing norA-deficient mutation by M7-A7 CLSI microdilution method. Type of assay: functional.
Assay [12] relates to Staphylococcus aureus. Briefly: Potentiation of ciprofloxacin-antibacterial activity against Staphylococcus aureus K1902 bearing norA-deficient mutation assessed as reduction in ciprofloxacin MIC at 0.78 ug/mL by M7-A7 CLSI microdilution method. It is filed as functional.
The target in assay [13] is T1, Quinolone resistance protein NorA (Staphylococcus aureus). In words: Inhibition of NorA in Staphylococcus aureus 1199B norA++ and A116E GrlA mutation assessed as reduction in ciprofloxacin MIC at >12.5 ug/mL.
The target is the same in assay [14]. Briefly: Inhibition of NorA in Staphylococcus aureus K2378 bearing norA++ efficient mutation assessed as reduction in ciprofloxacin MIC at 3.13 ug/mL.
Assay [15] has as its system Staphylococcus aureus. Briefly: Potentiation of ciprofloxacin-antibacterial activity against Staphylococcus aureus K1902 bearing norA-deficient mutation assessed as reduction in ciprofloxacin MIC at >25 ug/mL by M7-A7 CLSI microdilution method. Type of assay: functional.
Assay [16] has as its target T1, Quinolone resistance protein NorA (Staphylococcus aureus). In words: Inhibition of NorA in Staphylococcus aureus K2378 bearing norA++ efficient mutation assessed as reduction in ciprofloxacin MIC at 1.56 ug/mL.
For assay [17] the target is unchanged. In words: Inhibition of NorA in Staphylococcus aureus 1199B norA++ and A116E GrlA mutation assessed as reduction in ciprofloxacin MIC at 50 ug/mL.
For assay [18] the target is unchanged. In words: Inhibition of NorA in Staphylococcus aureus K2378 bearing norA++ efficient mutation assessed as reduction in ciprofloxacin MIC at 12.5 ug/mL.
For assay [19] the target is unchanged. Briefly: Inhibition of NorA in Staphylococcus aureus 1199B norA++ and A116E GrlA mutation assessed as reduction in ciprofloxacin MIC at 100 ug/mL.
The target is the same in assay [20]. In words: Inhibition of NorA in Staphylococcus aureus 1199B norA++ and A116E GrlA mutation assessed as reduction in ciprofloxacin MIC at >=12.5 ug/mL.
The target is the same in assay [21]. Briefly: Inhibition of NorA in Staphylococcus aureus K2378 bearing norA++ efficient mutation assessed as reduction in ciprofloxacin MIC at 6.25 ug/mL.

For orientation: inhibition means the percentage by which the read-out fell short of the control. As for `CCCOc1ccc(-c2cc(=O)c3ccccc3n2C)cc1`, in [1], the inhibition was found to be 33.9%.
The same measure, in the same setting: next, `Cn1c(-c2ccc(OCCN3CCOCC3)cc2)cc(=O)c2ccccc21`: 0%.
As to `Cn1c(-c2ccc(O)cc2)cc(=O)c2ccccc21`, the inhibition in assay [1] is 0%.
Still for that read-out and setting: the same measure for `Cn1c(-c2ccc(O)cc2)cc(=O)c2cc(O)c(O)cc21`: 0%; for `Cn1c(-c2ccccc2)cc(=O)c2cc(O)c(O)cc21`: 0%.
On to `COc1ccc(-c2cc(=O)c3ccccc3n2C)cc1`, for which the inhibition in assay [1] was 0%.
Same read-out and setting: the same measure for `CCCOc1ccc(-c2cc(OC)c3ccccc3n2)cc1`: 63.7%; for `CCCOc1ccc(-c2cc(O)c3ccccc3n2)cc1`: 0%.
In general, MIC refers to the least concentration at which growth counts as inhibited. A high value points to weaker potency. Broadly, the IC50 is the point on the concentration scale where inhibition reaches its midpoint. As for `Fc1ccc([C@@H]2CCNC[C@H]2COc2ccc3c(c2)OCO3)cc1` [PAROXETINE], the MIC was more than 100 µg/mL in assay [2]; more than 100 µg/mL in assay [4]; more than 100 µg/mL in [5]; 100 µg/mL (≈ 304 µM) in assay [8]; more than 303 µM in assay [9]; more than 100 µg/mL in assay [11]. Besides, the inhibition entry in [3] and in assay [6] was “inactive” throughout. For the same compound, the outcome in [7] was inactive. The inhibition in [1] came out at 89.7%. Also, the IC50 in assay [10] was 7 µM.
For the compound `COC(=O)[C@H]1[C@H]2C[C@@H]3c4[nH]c5cc(OC)ccc5c4CCN3C[C@H]2C[C@@H](OC(=O)c2cc(OC)c(OC)c(OC)c2)[C@@H]1OC` [RESERPINE], the MIC is more than 100 µg/mL in assay [2]; more than 100 µg/mL in [4]; more than 100 µg/mL in assay [5]; more than 100 µg/mL in assay [8]; more than 164 µM in assay [9]; more than 100 µg/mL in assay [11]. For the same compound, the inhibition entry in [3] was “inactive”. Besides, the result in assay [7] was inactive. In addition, in [10], the IC50 came to 7 µM.
Take `CCCOc1ccc(-c2cc(OCCN(CC)CC)c3ccccc3n2)cc1`: the “fold change (FC)” value in assay [12] worked out at 4; in assay [13], 8; in assay [14], 16; in assay [15] it was 8. In addition, the minimal inhibitory concentration (MIC) is more than 100 µg/mL in [2]; more than 100 µg/mL in assay [4]; 100 µg/mL (≈ 264 µM) in assay [5]; 50 µg/mL (≈ 132 µM) in [8]; more than 241 µM in assay [9]; 50 µg/mL (≈ 132 µM) in [11]. Besides, the inhibition result in assay [3] was “inactive”. In [7], the result was inactive. Also, the IC50 in [10] turned out to be 7 µM.
In the case of `CCCOc1ccc(-c2cc(=O)c3ccccc3n2CCN2CCCCC2)cc1`, the fold change (FC) in [16] was found to be 4. The MIC is more than 100 µg/mL in assay [2]; more than 100 µg/mL in assay [4]; more than 100 µg/mL in assay [5]; more than 100 µg/mL in assay [8]; more than 256 µM in [9]; more than 100 µg/mL in [11]. The inhibition result in [3] and in [17] was “inactive” in each case. Moreover, the result in assay [7] was inactive.
`CCN(CC)CCOc1cc(-c2ccc(OCCN3CCCCC3)cc2)nc2ccccc12`: the MIC is more than 100 µg/mL in [2]; more than 100 µg/mL in assay [4]; 100 µg/mL (≈ 223 µM) in [5]; 100 µg/mL (≈ 223 µM) in [8]; more than 223 µM in assay [9]; 100 µg/mL (≈ 223 µM) in assay [11]. Moreover, the inhibition result in assay [3] and in assay [19] was “inactive” in each case. In [7], the outcome was inactive. For the same compound, the fold change (FC) in assay [18] is 4.
For the compound `CCCOc1ccc(-c2cc(OCCN3CCCCC3)c3ccccc3n2)cc1`, the fold change (FC) in assay [20] is 16; in assay [12], 4; in [21], 16; in assay [15], 8. Besides, the MIC in assay [2] stood at 100 µg/mL (≈ 256 µM); in assay [4], 100 µg/mL (≈ 256 µM); in assay [5] it was 100 µg/mL (≈ 256 µM); in assay [8], 50 µg/mL (≈ 128 µM); in assay [9] it was 256 µM (≈ 100 µg/mL); in assay [11] it was 50 µg/mL (≈ 128 µM). Also, the inhibition entry in assay [3] is “inactive”. Further, the outcome in [7] was inactive. In addition, the IC50 in [10] was determined as 7 µM.
As to `COc1cc2c(=O)cc(-c3ccc(O)cc3)n(C)c2cc1OC`, in [1], the inhibition amounted to 0%.
On the same count and under the same terms, the same measure for `CCCOc1ccc(-c2cc(=O)c3cc(OC)c(OC)cc3n2C)cc1`: 0%.
